Assay results: ChEMBL document CHEMBL1255487, “Preclinical evaluation of the antifolate QN254, 5-chloro- N'6'-(2,5-dimethoxy-benzyl)-quinazoline-2,4,6-triamine, as an antimalarial drug candidate” (Antimicrob Agents Chemother, 2010)

How the values were obtained:
[1] = Tmax in Wistar rat at 25 mg/kg, po; format: ADME, organism-based; parameters: dose 25 mg/kg, route oral; conditions: in vivo
Summary of the method: (§1)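 Rats dosed with 25 mg/kg p.o. as a 2.5 mg/ml suspension in 0.5% CMC, or with 5 mg/kg i.v. at 1 mg/ml in 10% NMP, 30% PEG 400 and 60% of 10% vitamin E-TPGS. Plasma sampled over time, extracted with acidified acetonitrile (8:1) and quantified by LC-MS, LLOQ 12 ng/ml.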

[2] = Volume of distribution in CD-1 mouse at 5 mg/kg, iv; format: ADME, organism-based; parameters: dose 5 mg/kg, route intravenous; conditions: in vivo
Summary of the method: (§2)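 Mice dosed with 25 mg/kg p.o. as a 2.5 mg/ml suspension in 0.5% CMC, or with 5 mg/kg i.v. at 1 mg/ml in 10% NMP, 30% PEG 400 and 60% of 10% vitamin E-TPGS. Blood sampled at several time points. Plasma extracted with acidified acetonitrile (8:1) and quantified by LC-MS, LLOQ 12 ng/ml.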

[3] = Volume of distribution in Wistar rat at 5 mg/kg, iv; format: ADME, organism-based; parameters: dose 5 mg/kg, route intravenous; conditions: in vivo; summary of the method: as §1
[4] = Cmax in CD-1 mouse at 25 mg/kg, po; format: ADME, organism-based; parameters: dose 25 mg/kg, route oral; conditions: in vivo; summary of the method: as §2
[5] = Half life in CD-1 mouse at 25 mg/kg, po; format: ADME, organism-based; parameters: dose 25 mg/kg, route oral; conditions: in vivo; summary of the method: as §2
[6] = tested on: Plasmodium berghei; assay: Antimalarial activity against Plasmodium berghei ANKA infected in NMRI mice (Mus musculus) assessed as reduction in parasitemia at 10 mg/kg, perorally administered as single dose measured on day 3 postinfection; format: functional; parameters: scale not given: the % may be the effect or the level left; conditions: route oral
Summary of the method: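 P. berghei ANKA given intravenously to groups of 5 female NMRI mice (20–22 g): 0.2 ml of 1 × 10^8 parasitized erythrocytes/ml from a donor mouse. Oral dosing in 0.5% carboxymethyl cellulose. Parasitemia counted by microscopy. Activity is the control-minus-treated parasitemia difference, expressed as percent of untreated controls.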

## COc1ccc(OC)c(CNc2ccc3nc(N)nc(N)c3c2Cl)c1
[1]
  Tmax: 4 h
[2]
  Vd: 2.85 L/kg
[3]
  Vd: 4.7 L/kg
[4]
  Cmax: 5.1 µM
[5]
  half-life: 4.84 h
[6]
  Activity: 59%
